ChEMBL document CHEMBL2169850, “3,6-bis(3-alkylguanidino)acridines as DNA-intercalating antitumor agents” (Eur J Med Chem, 2012)
Calls of active or inactive are those of the source. No cut-off for these calls is given here.

Assays:
[1] = tested on: HL-60; assay: Cell cycle arrest in human HL60 cells assessed as accumulation at G1 phase at 5 uM incubated for 48 hrs by flow cytometry (reference value: 38.29 +/- 0.22%); type: functional
[2] = tested on: HL-60; assay: Cell cycle arrest in human HL60 cells assessed as accumulation at G1 phase at 15 uM incubated for 72 hrs by flow cytometry (reference value: 47.02 +/- 6.19%); type: functional
[3] = tested on: HL-60; assay: Cell cycle arrest in human HL60 cells assessed as accumulation at G2/M phase at 5 uM incubated for 48 hrs by flow cytometry (reference value: 16.42 +/- 1.03%); type: functional
[4] = tested on: HL-60; assay: Antiproliferative activity against human HL60 cells assessed as cell number at 15 uM incubated for 48 hrs by Coulter counting method; type: functional
Procedure, shortened: (§1)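 HL-60 cells in RPMI with 10% heat-inactivated FCS, antibiotics and amphotericin, 37 °C, 5% CO2, seeded in 60 mm dishes. Compound added at 5, 15 or 25 µM for 24, 48 or 72 h. Absolute cell counts taken by Coulter counter and expressed as percentage of untreated control. Mean ± SD of at least three independent experiments; one-way ANOVA with Tukey test, p < 0.05.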

[5] = tested on: HL-60; assay: Cell cycle arrest in human HL60 cells assessed as accumulation at G1 phase at 25 uM incubated for 24 hrs by flow cytometry (reference value: 35.96 +/- 1.63%); type: functional
[6] = tested on: HL-60; assay: Cell cycle arrest in human HL60 cells assessed as accumulation at S phase at 15 uM incubated for 72 hrs by flow cytometry (reference value: 40.30 +/- 3.15%); type: functional
[7] = tested on: Nucleic Acid; assay: Binding affinity to calf thymus DNA at 6.5 uM by CD spectroscopy; type: nucleic-acid assay; details: Bos taurus
Procedure, shortened: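 CD spectra were recorded in 1 mm quartz cuvettes in 0.01 M Tris, pH 7.4, with 6.52 µM compound and ctDNA. Each spectrum is the mean of three scans after buffer background subtraction.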

[8] = tested on: HL-60; assay: Induction of mitochondrial membrane dissipation in human HL60 cells at 5 to 25 uM incubated for 24 to 72 hrs by FACS assay; type: functional
Procedure, shortened: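 HL-60 cells (5 × 10^5) were treated 24, 48 or 72 h, washed in HBSS and loaded with TMRE for 20 min at 37 °C in the dark. TMRE fluorescence in FL2 was read by flow cytometry, with 1 × 10^4 gated cells per sample. Result is the percentage of cells with decreased fluorescence (dissipated MMP). Mean ± SD, n ≥ 3.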

[9] = tested on: HL-60; assay: Antiproliferative activity against human HL60 cells assessed as cell number at 25 uM incubated for 24 hrs by Coulter counting method; type: functional; procedure, shortened: as §1
[10] = tested on: HL-60; assay: Cell cycle arrest in human HL60 cells assessed as accumulation at S phase at 25 uM incubated for 24 hrs by flow cytometry (reference value: 44.41 +/- 0.77%); type: functional
[11] = tested on: HL-60; assay: Cell cycle arrest in human HL60 cells assessed as accumulation at G2/M phase at 15 uM incubated for 24 hrs by flow cytometry (reference value: 19.62 +/- 0.96%); type: functional
[12] = tested on: Nucleic Acid; assay: Binding affinity to Escherichia coli pUC19 DNA assessed as reduction in DNA mobility to 5 to 80 uM by EMSA; type: nucleic-acid assay
Procedure, shortened: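 Supercoiled pUC19 plasmid incubated with compound at 5, 20, 40, 60 or 80 µM. Native agarose gel electrophoresis run with no ethidium bromide in the gel; band mobility was then read.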

[13] = tested on: HL-60; assay: Induction of caspase-3 activation in human HL60 cells at 5 to 25 uM incubated for 24 to 72 hrs by FACS assay; type: functional, cell-based
Procedure, shortened: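 HL-60 cells (RPMI with 10% heat-inactivated FCS, 37 °C, 5% CO2) were seeded in dishes and treated 24, 48 or 72 h. Cells were fixed and permeabilized 20 min on ice, then stained 30 min at RT with FITC anti-active caspase-3 antibody. Read-out was the percentage of positive cells by flow cytometry. Mean ± SD of at least three independent experiments; ANOVA with Tukey.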

[14] = tested on: HL-60; assay: Cell cycle arrest in human HL60 cells assessed as accumulation at S phase at 15 uM incubated for 24 hrs by flow cytometry (reference value: 44.41 +/- 0.77%); type: functional
[15] = tested on: HL-60; assay: Cell cycle arrest in human HL60 cells assessed as accumulation at S phase at 5 uM incubated for 24 hrs by flow cytometry (reference value: 44.41 +/- 0.77%); type: functional
[16] = tested on: HL-60; assay: Antiproliferative activity against human HL60 cells assessed as cell number at 15 uM incubated for 24 hrs by Coulter counting method; type: functional; procedure, shortened: as §1
[17] = tested on: HL-60; assay: Induction of apoptosis in human HL60 cells at 5 to 25 uM incubated for 72 hrs by AnnexinV/propidium iodide staining method; type: functional, cell-based
Procedure, shortened: (§2)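 HL-60 cells (1.5 × 10^5) were treated at 5–25 µM for 24, 48 or 72 h and harvested. They were stained with Annexin V-FITC for 10 min in HEPES/CaCl2/NaCl binding buffer, washed, briefly stained with PI (1 mg/mL) and analysed by flow cytometry for apoptosis and necrosis. Mean ± SD, n ≥ 3.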

[18] = tested on: HL-60; assay: Antiproliferative activity against human HL60 cells assessed as cell number at 5 uM incubated for 24 hrs by Coulter counting method; type: functional; procedure, shortened: as §1
[19] = tested on: HL-60; assay: Cell cycle arrest in human HL60 cells assessed as accumulation at G2/M phase at 15 uM incubated for 48 hrs by flow cytometry (reference value: 16.42 +/- 1.03%); type: functional
[20] = tested on: HL-60; assay: Cell cycle arrest in human HL60 cells assessed as accumulation at S phase at 25 uM incubated for 72 hrs by flow cytometry (reference value: 40.30 +/- 3.15%); type: functional
[21] = tested on: HL-60; assay: Antiproliferative activity against human HL60 cells assessed as cell number at 5 uM incubated for 48 hrs by Coulter counting method; type: functional; procedure, shortened: as §1
[22] = tested on: HL-60; assay: Induction of necrosis in human HL60 cells at 5 to 25 uM incubated for 72 hrs by AnnexinV/propidium iodide staining method; type: functional, cell-based
Procedure, shortened: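 HL-60 cells (1.5 × 10^5) were exposed to compound, then stained 10 min with Annexin V-FITC in HEPES/CaCl2/NaCl binding buffer. Cells were washed, briefly stained with propidium iodide and analysed by flow cytometry for apoptotic and necrotic fractions. Mean ± SD of at least three independent experiments.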

[23] = tested on: HL-60; assay: Induction of apoptosis in human HL60 cells at 5 to 25 uM incubated for 48 hrs by AnnexinV/propidium iodide staining method; type: functional, cell-based; procedure, shortened: as §2
[24] = tested on: HL-60; assay: Cell cycle arrest in human HL60 cells assessed as accumulation at G2/M phase at 15 uM incubated for 72 hrs by flow cytometry (reference value: 12.68 +/- 3.21%); type: functional
[25] = tested on: HL-60; assay: Cell cycle arrest in human HL60 cells assessed as accumulation at G1 phase at 15 uM incubated for 48 hrs by flow cytometry (reference value: 38.29 +/- 0.22%); type: functional

Activity [7]	Activity [12]	SMILES	Activity [1]	Activity [2]	Activity [3]	Activity [4] [%]	Activity [5]	Activity [6]	Activity [8]	Activity [9] [%]	Activity [10]	Activity [11]	Activity [13]	Activity [14]	Activity [15]	Activity [16] [%]	Activity [17]	Activity [18] [%]	Activity [19]	Activity [20]	further results
Active	Active	CCNC(=N)Nc1ccc2cc3ccc(NC(=N)NCC)cc3nc2c1.Cl.Cl.O	inactive	inactive	inactive	80.03	inactive	inactive	inactive	71.98	inactive	inactive	inactive	inactive	inactive	78.95	inactive	71.7	inactive	inactive	Activity [21]: 78.56%; Activity [22]: inactive; Activity [23]: inactive; Activity [24]: inactive; Activity [25]: inactive
Active	inactive	CCCCCCNC(=N)Nc1ccc2cc3ccc(NC(=N)NCCCCCC)cc3nc2c1.Cl.Cl.O	45.1%	70.31%	11.36%	52.7	51.52%	23.84%	70%	76.71	38.11%	11.65%	Active	46.58%	47.31%	74.49	Active	73.7	8.11%	22.5%	Activity [21]: 72.18%; Activity [22]: Active; Activity [23]: Active; Activity [24]: 5.85%; Activity [25]: 64.37%
